For data set [1], the target named is hTRPA1 (Homo sapiens, UniProt O75762). The data set is described as follows: whole-cell patch-clamp of TRPA1 currents in HEK293 cells. The following applies: ruthenium red 20 μmol/L; current activated by AITC 300 μmol/L. It is filed as cell-based. The gist of the method:
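Human channel cDNAs were transiently transfected into HEK293 cells with Lipofectamine 2000. EGFP-positive cells were recorded whole-cell 18 h later at 22–24 °C with ~4.0 MΩ fire-polished pipettes. Cells were held at 0 mV with 500-ms ramps from −100 to +100 mV every 2 s. Test compound in perfusion solution was co-applied with agonist, and average current inhibition was summarised; n = 4–6.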
(In general: The patch-clamp technique gives a direct electrical read-out from membranes.)

In data set [2] the test system is HEK293 cells expressing hTRPV3. In words: cell death assay. It is filed as cell-based, human. To be noted: 12 h, n = 4. Put shortly:
(§1)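 HEK293 cells 12 h after hTRPV3 transfection, or HaCaT cells, were seeded in six-well plates, randomly split into 6 groups, and treated 12 h in culture medium. Cells were detached with 0.25% trypsin (HEK293 1 min; HaCaT 7 min), centrifuged, and stained 30 min in PBS with Hoechst and PI. Five random fields per group were imaged. Death ratio = PI-labelled over Hoechst-labelled nuclei, averaged over five images; n = 4.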

Data set [3] concerns the target T1, hTRPV3 (Homo sapiens, UniProt Q8NET8).
T1 sequence (Q8NET8 1-790): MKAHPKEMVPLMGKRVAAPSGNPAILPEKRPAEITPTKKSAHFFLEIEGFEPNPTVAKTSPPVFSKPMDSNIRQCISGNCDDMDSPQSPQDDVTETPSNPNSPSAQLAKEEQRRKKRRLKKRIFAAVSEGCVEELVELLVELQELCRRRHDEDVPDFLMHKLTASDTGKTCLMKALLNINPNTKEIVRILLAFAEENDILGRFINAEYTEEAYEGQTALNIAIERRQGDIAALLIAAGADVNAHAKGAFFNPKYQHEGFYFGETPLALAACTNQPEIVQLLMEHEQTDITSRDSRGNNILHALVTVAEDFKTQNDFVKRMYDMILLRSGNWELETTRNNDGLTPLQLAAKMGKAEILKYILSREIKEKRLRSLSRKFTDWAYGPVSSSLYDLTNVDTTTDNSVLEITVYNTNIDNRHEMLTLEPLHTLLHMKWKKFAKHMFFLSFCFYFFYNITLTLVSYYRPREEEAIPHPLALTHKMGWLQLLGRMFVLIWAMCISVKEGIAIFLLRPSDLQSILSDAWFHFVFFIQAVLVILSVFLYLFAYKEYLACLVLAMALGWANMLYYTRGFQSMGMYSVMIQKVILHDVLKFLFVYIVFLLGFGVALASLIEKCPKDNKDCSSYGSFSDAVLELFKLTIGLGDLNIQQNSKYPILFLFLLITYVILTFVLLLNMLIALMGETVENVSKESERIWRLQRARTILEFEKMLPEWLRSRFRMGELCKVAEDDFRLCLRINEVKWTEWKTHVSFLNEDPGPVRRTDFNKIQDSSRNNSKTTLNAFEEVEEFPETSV
The data set is described as follows: inside-out single-channel recordings of HEK293 cells overexpressing hTRPV3. It is filed as biochemical. Put shortly: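 Inside-out patches from EGFP-identified HEK293 cells, 18 h after hTRPV3 transfection, used 6–10 MΩ pipettes. Patches were held at 0 mV, then stepped to +80 mV. Currents were sampled at 10 kHz, filtered at 2.9 kHz, at 22–24 °C. All-points histograms were Gaussian-fitted for conductance and mean open probability; n = 4.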

Data set [4] has as its target T2, mTRPV3 H426A (Mus musculus, UniProt Q8K424, H426A).
T2 sequence (Q8K424 1-791 H426A): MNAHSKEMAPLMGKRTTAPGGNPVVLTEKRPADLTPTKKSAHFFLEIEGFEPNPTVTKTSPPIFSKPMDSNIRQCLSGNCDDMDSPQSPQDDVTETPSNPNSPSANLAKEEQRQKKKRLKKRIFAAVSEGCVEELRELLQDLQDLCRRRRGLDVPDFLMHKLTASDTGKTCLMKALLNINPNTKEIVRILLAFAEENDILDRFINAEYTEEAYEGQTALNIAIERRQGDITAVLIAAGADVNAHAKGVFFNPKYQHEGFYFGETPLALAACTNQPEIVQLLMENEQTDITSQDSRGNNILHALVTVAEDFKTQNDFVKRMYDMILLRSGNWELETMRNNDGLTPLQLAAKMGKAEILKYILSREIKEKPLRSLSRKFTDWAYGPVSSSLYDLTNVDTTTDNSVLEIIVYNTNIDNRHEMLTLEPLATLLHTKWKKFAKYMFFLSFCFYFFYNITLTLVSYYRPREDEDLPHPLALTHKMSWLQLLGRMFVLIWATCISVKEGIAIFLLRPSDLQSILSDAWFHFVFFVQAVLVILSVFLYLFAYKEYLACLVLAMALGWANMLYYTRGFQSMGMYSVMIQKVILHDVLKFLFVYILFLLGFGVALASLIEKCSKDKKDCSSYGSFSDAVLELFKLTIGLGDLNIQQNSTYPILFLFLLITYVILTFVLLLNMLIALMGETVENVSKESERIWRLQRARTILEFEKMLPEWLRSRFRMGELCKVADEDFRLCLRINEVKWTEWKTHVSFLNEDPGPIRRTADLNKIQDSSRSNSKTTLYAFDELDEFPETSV
In words: whole-cell patch-clamp of mTRPV3 H426A mutant in HEK293 cells. It is filed as cell-based. Put shortly: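 The sequence-confirmed site-directed mTRPV3 mutant was transiently expressed in HEK293 cells, and EGFP-positive cells were recorded whole-cell 18 h post-transfection. Cells were held at 0 mV with 500-ms ramps from −100 to +100 mV every 2 s, at 22–24 °C. Compounds were diluted in perfusion solution.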

For data set [5], the system named is HaCaT cells. The data set is described as follows: cell proliferation MTT assay, HaCaT cells. It is filed as cell-based, human. The following applies: carvacrol 300 μmol/L, 24 h. The gist of the method: (§2)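 hTRPV3-transfected HEK293 or HaCaT cells were plated at 5 × 10^3 per well for 24 h, then exposed 24 h to TRPV3 activator and/or inhibitor in culture medium. MTT (5 mg/mL solution) was added for 4 h. Medium was removed, formazan dissolved in DMSO, and absorbance read at 490 nm.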
(Tetrazolium dyes change colour on reduction, which living cells bring about.)

Data set [6] relates to HaCaT cells. The data set is described as follows: cell death assay. It is filed as cell-based, human. To be noted: carvacrol 300 μmol/L alone; 12 h. The gist of the method:
as §1

The subject of data set [7] is HEK293 cells expressing hTRPV3. The data set is described as follows: cell proliferation MTT assay, HEK293 cells transfected with hTRPV3. It is filed as cell-based, human. The following applies: carvacrol 300 μmol/L, 24 h. The gist of the method:
as §2

Data set [8] has as its system C57BL/6J mice. The data set is described as follows: ear swelling and chronic pruritus model induced by TRPV3 agonist carvacrol. It counts as in vivo, mouse. The following applies: 3% carvacrol only; recorded 1 h on day 7. The gist of the method:
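Male C57BL/6J mice, 8–10 weeks old, were acclimatised for at least one week at 22 ± 2 °C on a 12 h light/dark cycle. The right ear received topical 3% carvacrol in ethanol/olive oil (4/1, v/v) once daily for 6 days. Test compound (1.0 mmol/L in 50 μL solvent) was applied 30 min after carvacrol; vehicle was solvent with 1% DMSO. Scratching was recorded for 1 h on day 7; n = 6–8 mice per group.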

hTRPA1, sequence (O75762 whole entry, the tested form may be a part): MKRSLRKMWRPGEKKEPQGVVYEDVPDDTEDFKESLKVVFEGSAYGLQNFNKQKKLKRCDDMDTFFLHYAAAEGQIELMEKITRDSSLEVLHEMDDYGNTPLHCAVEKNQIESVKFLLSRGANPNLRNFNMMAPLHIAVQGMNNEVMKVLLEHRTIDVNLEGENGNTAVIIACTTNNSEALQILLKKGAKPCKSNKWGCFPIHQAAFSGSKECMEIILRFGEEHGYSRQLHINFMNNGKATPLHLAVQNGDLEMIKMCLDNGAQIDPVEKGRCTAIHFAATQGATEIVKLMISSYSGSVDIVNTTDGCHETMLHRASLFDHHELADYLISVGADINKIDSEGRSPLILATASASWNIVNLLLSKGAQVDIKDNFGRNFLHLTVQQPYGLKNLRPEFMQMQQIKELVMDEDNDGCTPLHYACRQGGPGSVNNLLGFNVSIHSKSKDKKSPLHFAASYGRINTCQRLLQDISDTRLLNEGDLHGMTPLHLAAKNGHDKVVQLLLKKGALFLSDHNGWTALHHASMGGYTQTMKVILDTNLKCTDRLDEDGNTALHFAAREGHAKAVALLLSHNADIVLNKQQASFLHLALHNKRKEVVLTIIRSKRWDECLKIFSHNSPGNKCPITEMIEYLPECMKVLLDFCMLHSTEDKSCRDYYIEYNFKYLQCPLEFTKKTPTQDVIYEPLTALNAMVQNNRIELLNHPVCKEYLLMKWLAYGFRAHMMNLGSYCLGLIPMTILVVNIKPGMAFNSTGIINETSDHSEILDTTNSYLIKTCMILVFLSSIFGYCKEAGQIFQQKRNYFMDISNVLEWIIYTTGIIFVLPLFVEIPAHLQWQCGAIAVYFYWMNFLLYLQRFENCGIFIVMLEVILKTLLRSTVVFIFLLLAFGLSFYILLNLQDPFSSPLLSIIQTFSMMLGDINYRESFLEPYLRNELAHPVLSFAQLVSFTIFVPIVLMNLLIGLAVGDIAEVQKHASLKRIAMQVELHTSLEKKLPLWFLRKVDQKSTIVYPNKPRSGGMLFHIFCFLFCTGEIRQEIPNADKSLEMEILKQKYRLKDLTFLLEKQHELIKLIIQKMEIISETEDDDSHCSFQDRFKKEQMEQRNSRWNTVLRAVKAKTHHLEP

As for `N.N.N.N.N.N.N.N.N.N.N.N.N.N.[Cl-].[Cl-].[Cl-].[Cl-].[Cl-].[Cl-].[O-2].[O-2].[Ru+3].[Ru+3].[Ru+4]` [ruthenium red, reference compound], the “inhibition of TRPA1 current” value in data set [1] is reported as “inhibited”. Moreover, the cell death ratio in data set [2] (ruthenium red positive control with carvacrol 300 μmol/L) turned out to be 14.3 ± 1.7%. In data set [3] (RR 20 μmol/L with carvacrol 300 μmol/L, from 26.9 ± 5.5%, n = 4), this molecule displayed a channel open probability of 0.5 ± 0.4%. In data set [3] (RR 20 μmol/L with carvacrol 300 μmol/L, from 175.2 ± 0.9 pS, n = 4), the single-channel conductance is 122.8 ± 5.5 pS.
Consider `NCCOB(c1ccccc1)c1ccccc1` [2-APB, 2-aminoethoxydiphenyl borate, reference compound], for which the “activation of H426A mutant channel” value in data set [4] (2-APB 50 μmol/L) is recorded as “not activated”.
For the molecule `Cc1ccc(C(C)C)cc1O` [carvacrol, reference compound], the cell proliferation entry in data set [5] and in data set [7] was “suppressed the cell proliferation” each time. In addition, the cell death ratio in data set [6] stood at 13.0 ± 2.1%; in data set [2] (carvacrol 300 μmol/L alone, vehicle 5.3 ± 0.5%), 21.1 ± 1.9%. For the same molecule, in data set [4] (carvacrol 300 μmol/L), the “activation of H426A mutant current” value is given as “activated”. In addition, the “number of scratching bouts” value in data set [8] stood at 113.0 ± 16.9. The “increase of channel open probability versus vehicle” value in data set [3] (carvacrol 300 μmol/L alone) is “about 90 fold”. The single channel conductance in data set [3] (carvacrol 300 μmol/L alone) stood at 168.4 ± 2.1 pS. In addition, the channel open probability in data set [3] (carvacrol 300 μmol/L alone, vehicle control 0.3 ± 0.2%) turned out to be 26.9 ± 5.5%.

The values are drawn from article PMC8897028 (Acta Pharmaceutica Sinica. B, 2021).
